ChEMBL document CHEMBL4610095, “chiro-Inositol Derivatives from Chisocheton paniculatus Showing Inhibition of Nitric Oxide Production” (J Nat Prod, 2020)

What was measured:
[1] = system: RAW264.7; assay: Antiinflammatory activity in mouse RAW264.7 cells assessed as reduction in LPS-induced NO production incubated for 24 hrs by Griess reagent based assay; type: functional, cell-based; settings: RAW264.7, 24 h
Procedure, shortened: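 RAW 264.7 cells seeded at 2×10^5 cells/well and held 24 h at 37 °C, 5% CO2. Cells treated with or without compounds at various concentrations plus LPS (1 μg/mL) for 24 h. Nitrite in cell-free supernatant read by Griess reaction (sulfanilamide/phosphoric acid, N-1-naphthylethylenediamine) at 540 nm against a NaNO2 standard curve. L-NMMA served as positive control. IC50 reported.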

[2] = Cytotoxicity against mouse RAW264.7 cells assessed as cell viability at 100 ug/ml by MTT assay; type: cell-based; settings: read-out: Activity
Procedure, shortened: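 Compounds tested at 100 μg/mL on RAW 264.7 cells seeded at 2×10^5 cells/well. Cells were co-stimulated with LPS (1 μg/mL) for 24 h at 37 °C. Viability of the remaining cells after supernatant removal was measured by MTT colorimetric assay.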

Compound | IC50 [1] [µM] | viability at 100 ug/ml [2] [%]
C/C=C(\C)C(=O)O[C@@H]1[C@H](O)[C@@H](OC(=O)C(C)CC)[C@@H](OC(=O)/C(=C/C)CO)[C@H](O)[C@H]1OC(=O)/C(=C/C)CO (some centres not stated) | 7.1 | > 85
C/C=C(\CO)C(=O)O[C@@H]1[C@@H](O)[C@H](OC(=O)/C(=C/C)CO)[C@H](OC(=O)C(C)CC)[C@@H](O)[C@H]1OC(=O)C(C)CC (some centres not stated) | 95.6 | > 85
C/C=C(\CO)C(=O)O[C@H]1[C@H](OC(=O)C(C)CC)[C@H](O)[C@@H](OC(=O)C(C)CC)[C@@H](O)[C@@H]1OC(=O)/C(=C/C)CO (some centres not stated) | 62.9 | > 85
C/C=C(\C)C(=O)O[C@@H]1[C@H](O)[C@@H](O)[C@@H](OC(=O)/C(C)=C/C)[C@H](OC(=O)/C(=C/C)CO)[C@H]1OC(=O)/C(=C/C)CO | 56.7 | > 85

Now from value to compound, other results behind:

IC50 [1] [µM] | Compound | viability at 100 ug/ml [2] [%]
124 | C/C=C(\C)C(=O)O[C@@H]1[C@@H](O)[C@@H](OC(=O)C(C)CC)[C@H](OC(=O)/C(=C/C)CO)[C@@H](OC(=O)/C(=C/C)CO)[C@@H]1O (some centres not stated) | > 85
20.3 | C/C=C(\C)C(=O)O[C@@H]1[C@H](O)[C@@H](OC(=O)C(C)CC)[C@@H](O)[C@H](OC(=O)/C(=C/C)CO)[C@H]1OC(=O)/C(=C/C)CO (some centres not stated) | > 85
